Measured values collected from several papers.
Compare with care: the assays were run in different laboratories.
CDK1 with cyclin B: Cyclin-dependent kinase 1, with cyclin B (CDK1, Homo sapiens, UniProt P06493)
CDK1 with cyclin A: Cyclin-dependent kinase 1, with cyclin A (CDK1, Homo sapiens, UniProt P06493)
CDK1 with cyclin E: Cyclin-dependent kinase 1, with cyclin E (CDK1, Homo sapiens, UniProt P06493)

Cc1cc(NC(=O)c2cccc3cc(-c4cccc5[nH]nc(N)c45)ccc23)ccc1F
activity vs control (CDK1 with cyclin B; enzyme activity; inhibitor; 0.1 µM): 95%

O=C1NC(=O)c2cc(Nc3ccc(F)cc3)c(Nc3ccc(F)cc3)cc21
remaining signal (CDK1 with cyclin B; cell-free assay; 0.5 µM): 103%

CNC(=O)c1cc(Oc2ccc(NC(=O)Nc3ccc(Cl)c(C(F)(F)F)c3)cc2)ccn1
inhibition (CDK1 with cyclin B; enzyme activity; inhibitor; 10 µM): 10%

COc1cc(OC)c(C=C2C(O)=Nc3ccccc32)c(OC)c1
remaining signal (CDK1 with cyclin A; cell-free assay; 0.5 µM): 103%

CCCOc1ccc(OC)c(F)c1C(=O)c1ccc(C(=O)N[C@@H]2CNC[C@H]2NC(=O)c2ccc3[nH]ncc3c2)cc1
remaining activity (CDK1 with cyclin B; enzyme activity; inhibitor; 10 µM): 102%

COc1cc2ncnc(Nc3ccc(Oc4ccccc4)c(C)c3C)c2cc1OC
inhibition (CDK1 with cyclin B; enzyme activity; inhibitor; 1 µM): 3%

O=C(Nc1cnn(-c2csc(C(=O)NC3COC3)c2)c1)Nc1ccccc1Cl
remaining activity (CDK1 with cyclin E; enzyme activity; inhibitor; 5 µM): 94.7%

COc1cc(Cl)c(C(=O)N[C@@H](CN[C@H]2CC[C@@H](N)CC2)Cc2ccc(C#N)cc2)cc1-c1ccc(CN[C@H](C)c2ccc(C)cc2)o1
remaining activity (CDK1 with cyclin B; enzyme activity; inhibitor; 1 µM): 95%

CC(C)[C@H](CO)Nc1nc(Nc2cccc(Cl)c2)c2ncn(C(C)C)c2n1
remaining signal (CDK1 with cyclin A; cell-free assay; 0.5 µM): 31.7%

Cc1sc(C(=O)NC2COC2)cc1-n1cc(NC(=O)Nc2c(F)cccc2Cl)cn1
remaining activity (CDK1 with cyclin B; enzyme activity; inhibitor; 10 µM): 92.7%

O=C1Nc2ccc(Cl)cc2C1=Cc1cc(Cl)c(O)c(Cl)c1
remaining signal (CDK1 with cyclin A; cell-free assay; 0.5 µM): 91.9%

C=CC(=O)Nc1cc(Nc2nccc(Nc3cc(Cl)c(F)cc3C(C)(C)O)n2)c(OC)cc1N1CC[C@@H](N(C)C)C1
inhibition (CDK1 with cyclin B; enzyme activity; inhibitor; 1 µM): -13%

O=C1NC(=O)c2c1c1c3ccccc3[nH]c1n1cncc21
remaining signal (CDK1 with cyclin B; cell-free assay; 0.5 µM): 85.5%

CCN(CC)CCNC(=O)c1c(C)[nH]c(/C=C2\C(=O)Nc3ccc(F)cc32)c1C
inhibition (CDK1 with cyclin B; enzyme activity; inhibitor; 0.3 µM): 2%

CC(C)(C)c1nc(-c2cccc(NS(=O)(=O)c3c(F)cccc3F)c2F)c(-c2ccnc(N)n2)s1
remaining activity (Cyclin-dependent kinase 1, with cyclin A2 (CDK1, Homo sapiens, UniProt P06493); enzyme activity; inhibitor; radiometric; 1 µM): 84%

c1ccc(CNc2nc(N3CCOc4ccccc43)nc3c2CCCC3)cc1
inhibition (Cyclin-dependent kinase 1 (CDK1, Homo sapiens, UniProt P06493); target engagement in cells; inhibitor; chemoproteomics; 20 mM): -6.5%

CC(C)(O)[C@H]1CC[C@H](Nc2ccc3ncc(-c4cccc(C(F)(F)F)c4)n3n2)CC1
remaining activity (CDK1 with cyclin B; enzyme activity; inhibitor; 1 µM): 66.9%

CC(C)(C)c1nc2c(s1)c1nc(N)ncc1c1ccc(NS(=O)(=O)c3c(F)cccc3F)c(F)c12
remaining activity (Cyclin-dependent kinase 1, with cyclin E1 (CDK1, Homo sapiens, UniProt P06493); enzyme activity; inhibitor; radiometric; 1 µM): 83%

N#CCCc1ccc2c(c1)-c1[nH]c3ccc([N+](=O)[O-])cc3c1CC(=O)N2
remaining signal (CDK1 with cyclin A; cell-free assay; 0.5 µM): 24.8%

O=C(Nc1cnn(-c2csc(C(=O)NC3COC3)c2)c1)Nc1c(F)cccc1Cl
remaining activity (CDK1 with cyclin E; enzyme activity; inhibitor; 5 µM): 98.4%

CN1CC(Oc2cnc(C#N)cc2-c2ccn3nc(NC(=O)C4CC4)cc3c2)C1
inhibition (CDK1 with cyclin B; enzyme activity; inhibitor; 1 µM): -8%
